According to ChEMBL document CHEMBL1154522, “Aryl sulfamates are broad spectrum inactivators of sulfatases: effects on sulfatases from various sources” (Bioorg Med Chem Lett, 2009):

How the values were obtained:
Haliotis corrugata [1] = experiment: Inhibition of abalone entrails type 8 recombinant sulfatase expressed in Escherichia coli by fast phase inactivation
Patella vulgata [2] = experiment: Ratio of Kinact to Ki for Patella vulgata type 5 recombinant sulfatase expressed in Escherichia coli
Outline: (§1)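 Limpet sulfatase at pH 7 with 0–12.5 mM sulfamate; semi-logarithmic plots of residual activity over time, inactivation rates replotted against concentration to give Ki and kinact.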

[3] = target: Arylsulfatase (Pseudomonas aeruginosa (strain ATCC 15692 / PAO1 / 1C / PRS 101 / LMG12228)) (UniProt P51691); experiment: Inhibition of Pseudomonas aeruginosa recombinant arylsulfatase A expressed in Escherichia coli
Arylsulfatase (Pseudomonas aeruginosa (strain ATCC 15692 / PAO1 / 1C / PRS 101 / LMG12228)), sequence (P51691 whole entry): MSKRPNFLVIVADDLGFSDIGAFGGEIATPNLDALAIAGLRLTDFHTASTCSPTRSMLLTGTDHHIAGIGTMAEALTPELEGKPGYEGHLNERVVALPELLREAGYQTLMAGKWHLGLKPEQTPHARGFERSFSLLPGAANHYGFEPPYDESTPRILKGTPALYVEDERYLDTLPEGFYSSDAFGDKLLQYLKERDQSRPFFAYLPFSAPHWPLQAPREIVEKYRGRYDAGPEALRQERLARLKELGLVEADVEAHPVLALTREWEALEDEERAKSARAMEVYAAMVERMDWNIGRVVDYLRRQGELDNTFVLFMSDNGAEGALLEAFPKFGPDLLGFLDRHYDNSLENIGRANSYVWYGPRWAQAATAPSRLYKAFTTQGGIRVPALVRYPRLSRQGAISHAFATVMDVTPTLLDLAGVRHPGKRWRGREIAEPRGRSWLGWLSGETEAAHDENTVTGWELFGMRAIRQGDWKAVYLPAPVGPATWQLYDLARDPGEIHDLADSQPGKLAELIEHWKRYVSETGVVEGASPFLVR

Haliotis corrugata [4] = experiment: Protection against inactivation in abalone entrails type 8 recombinant sulfatase expressed in Escherichia coli assessed as ratio of residual enzyme activity to initial activity at 0.5 mM after 25 seconds using 4-nitrophenyl sulfate as substrate
Outline: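 Abalone sulfatase given 0.5 mM sulfamate at pH 7 with or without 30 mM 4-nitrophenyl sulfate; residual activity assayed 25 s after inactivator addition, expressed as vres/v0 against an untreated control.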

Haliotis corrugata [5] = experiment: Inhibition of abalone entrails type 8 recombinant sulfatase expressed in Escherichia coli by slow phase inactivation
Haliotis corrugata [6] = experiment: Ratio of Kinact to Ki for abalone entrails type 8 recombinant sulfatase expressed in Escherichia coli by slow phase inactivation
Patella vulgata [7] = experiment: Protection against inactivation in Patella vulgata type 5 recombinant sulfatase expressed in Escherichia coli assessed as ratio of residual enzyme activity to initial activity at 1 mM after 20 seconds using 4-nitrophenyl sulfate as substrate
Outline: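 Limpet sulfatase given 1 mM sulfamate at pH 7 with or without 79 mM 4-nitrophenyl sulfate; residual activity assayed 20 s after inactivator addition, expressed as vres/v0 against an untreated control.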

Haliotis corrugata [8] = experiment: Ratio of Kinact to Ki for abalone entrails type 8 recombinant sulfatase expressed in Escherichia coli by fast phase inactivation
Helix pomatia [9] = experiment: Ratio of Kinact to Ki for Helix pomatia type H1 recombinant sulfatase expressed in Escherichia coli
Outline: (§2)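 Snail sulfatase incubated at pH 7 with 0–500 µM 3-nitrophenyl sulfamate; residual activity plotted semi-logarithmically against time, and pseudo-first-order rates replotted against inactivator concentration to fit Ki and kinact (E + I ⇌ E·I → E–P).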

[10] = target: Arylsulfatase (Pseudomonas aeruginosa (strain ATCC 15692 / PAO1 / 1C / PRS 101 / LMG12228)) (UniProt P51691); experiment: Ratio of Kinact to Ki for Pseudomonas aeruginosa recombinant arylsulfatase A expressed in Escherichia coli
Helix pomatia [11] = experiment: Inhibition of Helix pomatia type H1 recombinant sulfatase expressed in Escherichia coli; outline: as §2
Patella vulgata [12] = experiment: Inhibition of Patella vulgata type 5 recombinant sulfatase expressed in Escherichia coli; outline: as §1
[13] = target: Arylsulfatase (Pseudomonas aeruginosa (strain ATCC 15692 / PAO1 / 1C / PRS 101 / LMG12228)) (UniProt P51691); experiment: Ratio of Vmax/Km for Pseudomonas aeruginosa recombinant arylsulfatase A expressed in Escherichia coli
Outline: (§3)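 Hydrolysis of potassium 4-nitrophenyl sulfate followed by release of 4-nitrophenol; Vmax is expressed per mg protein and Km in mM; Vmax/Km is derived from these.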

Patella vulgata [14] = experiment: Activity at Patella vulgata type 5 recombinant sulfatase expressed in Escherichia coli
Helix pomatia [15] = experiment: Activity at Helix pomatia type H1 recombinant sulfatase expressed in Escherichia coli; outline: as §3
Haliotis corrugata [16] = experiment: Activity at abalone entrails type 8 recombinant sulfatase expressed in Escherichia coli
Haliotis corrugata [17] = experiment: Activity at abalone entrails type 8 recombinant sulfatase expressed in Escherichia coli assessed per mg of protein
Outline: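 Crude limpet or abalone enzyme hydrolysing potassium 4-nitrophenyl sulfate; 4-nitrophenol release read at 410 nm; 10 mM α-cyclodextrin added to raise sensitivity (Δε410 14400 M−1 cm−1 at pH 7); Vmax per mg protein, Km in mM.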

Helix pomatia [18] = experiment: Activity at Helix pomatia type H1 recombinant sulfatase expressed in Escherichia coli assessed per mg of protein; outline: as §3
Helix pomatia [19] = experiment: Ratio of Vmax/Km for Helix pomatia type H1 recombinant sulfatase expressed in Escherichia coli; outline: as §3
Haliotis corrugata [20] = experiment: Ratio of Vmax/Km for abalone entrails type 8 recombinant sulfatase expressed in Escherichia coli

T1/2 (Haliotis corrugata [1])	Ratio (Patella vulgata [2])	T1/2 [3]	Ratio (Haliotis corrugata [4])	T1/2 (Haliotis corrugata [5])	Ratio (Haliotis corrugata [6])	Ratio (Patella vulgata [7])	Ratio (Haliotis corrugata [8])	Ratio (Helix pomatia [9])	Ratio [10]	T1/2 (Helix pomatia [11])	T1/2 (Patella vulgata [12])	Vmax/Km [13]	Km (Patella vulgata [14])	Km (Helix pomatia [15])	Km (Haliotis corrugata [16])	Vmax (Haliotis corrugata [17])	Vmax (Helix pomatia [18])	Vmax/Km (Helix pomatia [19])	Vmax/Km (Haliotis corrugata [20])	SMILES
10 s	0.038 s⁻¹ mM⁻¹	11 s	1.01	257 s	0.0005 s⁻¹ mM⁻¹	0.91	0.043 s⁻¹ mM⁻¹	1.19 s⁻¹ mM⁻¹	480 s⁻¹ mM⁻¹	17 s	18 s									NS(=O)(=O)Oc1cccc([N+](=O)[O-])c1
												7900	10 mM	2.03 mM	10.2 mM	0.68 mmol/min/mg	0.319 mmol/min/mg	0.157	0.066	O=[N+]([O-])c1ccc(OS(=O)(=O)O)cc1
